Measured values published in ChEMBL document CHEMBL1134340, “GnRH antagonists: a new generation of long acting analogues incorporating p-ureido-phenylalanines at positions 5 and 6” (J Med Chem, 2001).
Where a SMILES comes first, the peptide text is derived from it. [ ]: non-standard residue; d: D form. d(hArg(Et2)) = CCN=C(NCC)NCCCC[C@@H](N)C(=O)O; hArg(Et2) = CCN=C(NCC)NCCCC[C@H](N)C(=O)O; dPhe(4-Cl) = N[C@H](Cc1ccc(Cl)cc1)C(=O)O; d2Nal = N[C@H](Cc1ccc2ccccc2c1)C(=O)O; Lys(iPr) = CC(C)NCCCC[C@H](N)C(=O)O; NMeY = CN[C@@H](Cc1ccc(O)cc1)C(=O)O; d3Pal = N[C@H](Cc1cccnc1)C(=O)O

Legend:
[1] = target: T1, Gonadotropin-releasing hormone receptor (Homo sapiens, UniProt P30968); assay: Antagonism of human GnHR receptor, determined in a reporter gene assay in HEK293 cells; assay type: functional, cell-based
T1 sequence (P30968 whole entry): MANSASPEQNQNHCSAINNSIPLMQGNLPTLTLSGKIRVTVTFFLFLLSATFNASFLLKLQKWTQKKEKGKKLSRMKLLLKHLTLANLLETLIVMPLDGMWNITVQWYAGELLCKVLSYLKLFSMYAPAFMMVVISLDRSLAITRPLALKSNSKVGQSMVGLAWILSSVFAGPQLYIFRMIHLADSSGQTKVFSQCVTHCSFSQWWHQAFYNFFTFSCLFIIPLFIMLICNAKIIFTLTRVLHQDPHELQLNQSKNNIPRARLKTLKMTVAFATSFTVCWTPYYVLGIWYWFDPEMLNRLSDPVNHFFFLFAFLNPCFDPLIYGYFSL
Outline: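 HEK293 cells stably expressing cloned human GnRH receptor plus luciferase reporter under LH alpha subunit promoter, plated 24 h before assay. Compound in 1% DMSO added 10 min at 37 °C, then GnRH at 3 nM final; 5 h incubation, luciferase luminescence read. Six concentrations in duplicate; blank-subtracted cps as % of GnRH control; mean of two determinations.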

[2] = target: T1, Gonadotropin-releasing hormone receptor; assay: Competitive antagonism of GnRH-induced response in the reporter gene assay; assay type: functional; settings: read-out: pA2 (converted)
Outline: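 Same HEK293 human GnRH receptor luciferase reporter cells. Seven-point GnRH curve (10 µM to 10 pM final) run in duplicate without or with four to five increasing compound concentrations (10 min preincubation, 37 °C), then 5 h and luminescence. GnRH EC50 at each level by four-parameter logistic fit, giving pA2; mean of two determinations in duplicate.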

[3] = species: Rattus norvegicus; assay: Compound was tested for inhibition of Leutenizing hormone release at 72 hours (long duration) in castrated male rat assay; assay type: functional; design: concentration or dose not given beside the values
Outline: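 Male Sprague-Dawley rats (180-200 g), castrated under ether 10 days earlier, 5 per group. 50 µg/rat given sc in 100 µL 40 mM phosphate buffer with 0.1% BSA and 0.6% DMSO; acyline run as internal standard. Tail blood taken predose and at 24, 48, 72, 96 (sometimes 120) h; plasma LH by RIA. Duration classed by >80% LH inhibition at each time.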

`CC(=O)NCc1ccc(C[C@@H](NC(=O)[C@H](Cc2ccc(NC(=O)[C@@H]3CC(=O)NC(=O)N3)cc2)NC(=O)[C@H](CO)NC(=O)[C@@H](Cc2cccnc2)NC(=O)[C@@H](Cc2ccc(Cl)cc2)NC(=O)[C@@H](Cc2ccc3ccccc3c2)NC(C)=O)C(=O)N[C@@H](CC(C)C)C(=O)N[C@@H](CCCCNC(C)C)C(=O)N2CCC[C@H]2C(=O)N[C@H](C)C(N)=O)cc1` [listing 1 of 2 here] was tested, and the IC50 [1] was 9.5 nM and the Kb [2] was 1 nM.
With `CC(=O)N[C@H](Cc1ccc2ccccc2c1)C(=O)N[C@H](Cc1ccc(Cl)cc1)C(=O)N[C@H](Cc1cccnc1)C(=O)N[C@@H](CO)C(=O)N[C@@H](Cc1ccc(NC(=O)[C@@H]2CC(=O)NC(=O)N2)cc1)C(=O)N[C@H](Cc1cccnc1)C(=O)N[C@@H](CC(C)C)C(=O)N[C@@H](CCCCNC(C)C)C(=O)N1CCC[C@H]1C(=O)N[C@H](C)C(N)=O` the IC50 [1] was 2.8 nM and the Kb [2] was 2 nM.
With `CCN=C(NCC)NCCCC[C@H](NC(=O)[C@H](CC(C)C)NC(=O)[C@@H](CCCCNC(=NCC)NCC)NC(=O)[C@H](Cc1ccc(O)cc1)NC(=O)[C@H](CO)NC(=O)[C@@H](Cc1cccnc1)NC(=O)[C@@H](Cc1ccc(Cl)cc1)NC(=O)[C@@H](Cc1ccc2ccccc2c1)NC(C)=O)C(=O)N1CCC[C@H]1C(=O)N[C@H](C)C(N)=O` [GANIRELIX ACETATE] (Ac-[d2Nal][dPhe(4-Cl)][d3Pal]SY[d(hArg(Et2))]L[hArg(Et2)]P[dA]-NH2) the IC50 [1] was 3.6 nM and the Kb [2] was 0.501 nM.
Work on `CC(=O)N[C@H](Cc1ccc2ccccc2c1)C(=O)N[C@H](Cc1ccc(Cl)cc1)C(=O)N[C@H](Cc1cccnc1)C(=O)N[C@@H](CO)C(=O)N[C@@H](Cc1ccc(NC(=O)[C@H]2CC(=O)NC(=O)N2)cc1)C(=O)N[C@H](Cc1ccc(CNC(N)=O)cc1)C(=O)N[C@@H](CC(C)C)C(=O)N[C@@H](CCCCNC(C)C)C(=O)N1CCC[C@H]1C(=O)N[C@H](C)C(N)=O` yielded an IC50 [1] of 7.7 nM.
`CCNC(=O)[C@@H]1CCCN1C(=O)[C@H](CCCCNC(C)C)NC(=O)[C@H](CC(C)C)NC(=O)[C@@H](Cc1ccc(NC(N)=O)cc1)NC(=O)[C@H](Cc1ccc(NC(=O)[C@@H]2CC(=O)NC(=O)N2)cc1)NC(=O)[C@H](CO)NC(=O)[C@@H](Cc1cccnc1)NC(=O)[C@@H](Cc1ccc(Cl)cc1)NC(=O)[C@@H](Cc1ccc2ccccc2c1)NC(C)=O` showed an Inhibition [3] greater than 80%.
For `CC(=O)NCc1ccc(C[C@@H](NC(=O)[C@H](Cc2ccc(NC(=O)[C@H]3CC(=O)NC(=O)N3)cc2)NC(=O)[C@H](CO)NC(=O)[C@@H](Cc2cccnc2)NC(=O)[C@@H](Cc2ccc(Cl)cc2)NC(=O)[C@@H](Cc2ccc3ccccc3c2)NC(C)=O)C(=O)N[C@@H](CC(C)C)C(=O)N[C@@H](CCCCNC(C)C)C(=O)N2CCC[C@H]2C(=O)N[C@H](C)C(N)=O)cc1` [listing 1 of 2 here], the IC50 [1] was 7 nM and the Kb [2] was 1.58 nM.
Compound `CC(=O)N[C@H](Cc1ccc2ccccc2c1)C(=O)N[C@H](Cc1ccc(Cl)cc1)C(=O)N[C@H](Cc1cccnc1)C(=O)N[C@@H](CO)C(=O)N[C@@H](Cc1ccc(NC(=O)[C@@H]2CC(=O)NC(=O)N2)cc1)C(=O)N[C@H](CCCNC(N)=O)C(=O)N[C@@H](CC(C)C)C(=O)N[C@@H](CCCCNC(C)C)C(=O)N1CCC[C@H]1C(=O)N[C@H](C)C(N)=O` [listing 1 of 2 here] has an Inhibition [3] greater than 80%.
With `CC(=O)Nc1ccc(C[C@H](NC(=O)[C@H](CO)NC(=O)[C@@H](Cc2cccnc2)NC(=O)[C@@H](Cc2ccc(Cl)cc2)NC(=O)[C@@H](Cc2ccc3ccccc3c2)NC(C)=O)C(=O)N[C@H](Cc2ccc(CNC(N)=O)cc2)C(=O)N[C@@H](CC(C)C)C(=O)N[C@@H](CCCCNC(C)C)C(=O)N2CCC[C@H]2C(=O)N[C@H](C)C(N)=O)cc1` the IC50 [1] was 6.4 nM and the Kb [2] was 0.631 nM.
`CC(=O)N[C@H](Cc1ccc2ccccc2c1)C(=O)N[C@H](Cc1ccc(Cl)cc1)C(=O)N[C@H](Cc1cccnc1)C(=O)N[C@@H](CO)C(=O)N[C@@H](Cc1ccc(NC(=O)[C@@H]2CC(=O)NC(=O)N2)cc1)C(=O)N[C@H](Cc1ccc2ccccc2c1)C(=O)N[C@@H](CC(C)C)C(=O)N[C@@H](CCCCNC(C)C)C(=O)N1CCC[C@H]1C(=O)N[C@H](C)C(N)=O` was tested, and the IC50 [1] was 13 nM.
For `CNC(=O)NCc1ccc(C[C@@H](NC(=O)[C@H](Cc2ccc(NC(=O)[C@@H]3CC(=O)NC(=O)N3)cc2)NC(=O)[C@H](CO)NC(=O)[C@@H](Cc2cccnc2)NC(=O)[C@@H](Cc2ccc(Cl)cc2)NC(=O)[C@@H](Cc2ccc3ccccc3c2)NC(C)=O)C(=O)N[C@@H](CC(C)C)C(=O)N[C@@H](CCCCNC(C)C)C(=O)N2CCC[C@H]2C(=O)N[C@H](C)C(N)=O)cc1`, the IC50 [1] was 7.9 nM and the Kb [2] was 0.794 nM.
`CC(=O)NCc1ccc(C[C@@H](NC(=O)[C@H](Cc2ccc(NC(=O)[C@@H]3CC(=O)NC(=O)N3)cc2)NC(=O)[C@H](CO)NC(=O)[C@@H](Cc2cccnc2)NC(=O)[C@@H](Cc2ccc(Cl)cc2)NC(=O)[C@@H](Cc2ccc3ccccc3c2)NC(C)=O)C(=O)N[C@@H](CC(C)C)C(=O)N[C@@H](CCCCNC(C)C)C(=O)N2CCC[C@H]2C(=O)N[C@H](C)C(N)=O)cc1` [listing 2 of 2 here] gave an Inhibition [3] greater than 80%.
For `CC(=O)Nc1ccc(C[C@@H](NC(=O)[C@H](Cc2ccc(CNC(=O)[C@@H]3CC(=O)NC(=O)N3)cc2)NC(=O)[C@H](CO)NC(=O)[C@@H](Cc2cccnc2)NC(=O)[C@@H](Cc2ccc(Cl)cc2)NC(=O)[C@@H](Cc2ccc3ccccc3c2)NC(C)=O)C(=O)N[C@@H](CC(C)C)C(=O)N[C@@H](CCCCNC(C)C)C(=O)N2CCC[C@H]2C(=O)N[C@H](C)C(N)=O)cc1` [listing 1 of 2 here], the Inhibition [3] was greater than 80%.
Compound `CC(=O)N[C@H](Cc1ccc2ccccc2c1)C(=O)N[C@H](Cc1ccc(Cl)cc1)C(=O)N[C@H](Cc1cccnc1)C(=O)N[C@@H](CO)C(=O)N(C)[C@@H](Cc1ccc(O)cc1)C(=O)N[C@H](CC(N)=O)C(=O)N[C@@H](CC(C)C)C(=O)N[C@@H](CCCCNC(C)C)C(=O)N1CCC[C@H]1C(=O)N[C@H](C)C(N)=O` [ABARELIX] (Ac-[d2Nal][dPhe(4-Cl)][d3Pal]S[NMeY][dN]L[Lys(iPr)]P[dA]-NH2) has an IC50 [1] of 3.5 nM and a Kb [2] of 0.794 nM.
`CC(=O)Nc1ccc(C[C@@H](NC(=O)[C@H](Cc2ccc(CNC(=O)[C@@H]3CC(=O)NC(=O)N3)cc2)NC(=O)[C@H](CO)NC(=O)[C@@H](Cc2cccnc2)NC(=O)[C@@H](Cc2ccc(Cl)cc2)NC(=O)[C@@H](Cc2ccc3ccccc3c2)NC(C)=O)C(=O)N[C@@H](CC(C)C)C(=O)N[C@@H](CCCCNC(C)C)C(=O)N2CCC[C@H]2C(=O)N[C@H](C)C(N)=O)cc1` [listing 2 of 2 here] showed an IC50 [1] of 7.9 nM and a Kb [2] of 0.316 nM.
For `CC(=O)N[C@H](Cc1ccc2ccccc2c1)C(=O)N[C@H](Cc1ccc(Cl)cc1)C(=O)N[C@H](Cc1cccnc1)C(=O)N[C@@H](CO)C(=O)N[C@@H](Cc1ccc(NC(=O)[C@@H]2CC(=O)NC(=O)N2)cc1)C(=O)N[C@H](CCCNC(N)=O)C(=O)N[C@@H](CC(C)C)C(=O)N[C@@H](CCCCNC(C)C)C(=O)N1CCC[C@H]1C(=O)N[C@H](C)C(N)=O` [listing 2 of 2 here], the IC50 [1] was 5.8 nM and the Kb [2] was 0.794 nM.
Work on `CC(=O)NCc1ccc(C[C@@H](NC(=O)[C@H](Cc2ccc(NC(=O)[C@H]3CC(=O)NC(=O)N3)cc2)NC(=O)[C@H](CO)NC(=O)[C@@H](Cc2cccnc2)NC(=O)[C@@H](Cc2ccc(Cl)cc2)NC(=O)[C@@H](Cc2ccc3ccccc3c2)NC(C)=O)C(=O)N[C@@H](CC(C)C)C(=O)N[C@@H](CCCCNC(C)C)C(=O)N2CCC[C@H]2C(=O)N[C@H](C)C(N)=O)cc1` [listing 2 of 2 here] yielded an Inhibition [3] greater than 80%.
Work on `CC(=O)Nc1ccc(C[C@@H](NC(=O)[C@H](Cc2ccc(NC(=O)c3cc(=O)[nH]c(=O)[nH]3)cc2)NC(=O)[C@H](CO)NC(=O)[C@@H](Cc2cccnc2)NC(=O)[C@@H](Cc2ccc(Cl)cc2)NC(=O)[C@@H](Cc2ccc3ccccc3c2)NC(C)=O)C(=O)N[C@@H](CC(C)C)C(=O)N[C@@H](CCCCNC(C)C)C(=O)N2CCC[C@H]2C(=O)N[C@H](C)C(N)=O)cc1` yielded an IC50 [1] of 10.7 nM.
`CC(=O)N[C@H](Cc1ccc2ccccc2c1)C(=O)N[C@H](Cc1ccc(Cl)cc1)C(=O)N[C@H](Cc1cccnc1)C(=O)N[C@@H](CO)C(=O)N[C@@H](Cc1ccc(NC(=O)[C@@H]2CC(=O)NC(=O)N2)cc1)C(=O)N[C@H](Cc1ccc(CNC(N)=O)cc1)C(=O)N[C@@H](CC(C)C)C(=O)N[C@@H](CCCCNC(C)C)C(=O)N1CCC[C@H]1C(=O)N[C@H](C)C(N)=O` was tested, and the IC50 [1] was 5.6 nM and the Kb [2] was 1.26 nM.
With `CCNC(=O)[C@@H]1CCCN1C(=O)[C@H](CCCCNC(C)C)NC(=O)[C@H](CC(C)C)NC(=O)[C@@H](Cc1ccc(CNC(N)=O)cc1)NC(=O)[C@H](Cc1ccc(NC(=O)[C@@H]2CC(=O)NC(=O)N2)cc1)NC(=O)[C@H](CO)NC(=O)[C@@H](Cc1cccnc1)NC(=O)[C@@H](Cc1ccc(Cl)cc1)NC(=O)[C@@H](Cc1ccc2ccccc2c1)NC(C)=O` the IC50 [1] was 8.8 nM and the Kb [2] was 0.631 nM.
For `CC(=O)N[C@H](Cc1ccc2ccccc2c1)C(=O)N[C@H](Cc1ccc(Cl)cc1)C(=O)N[C@H](Cc1cccnc1)C(=O)N[C@@H](CO)C(=O)N[C@@H](Cc1ccc(NC(=O)[C@@H]2CC(=O)NC(=O)N2)cc1)C(=O)N[C@H](Cc1ccc(NC(=O)[C@@H]2CC(=O)NC(=O)N2)cc1)C(=O)N[C@@H](CC(C)C)C(=O)N[C@@H](CCCCNC(C)C)C(=O)N1CCC[C@H]1C(=O)N[C@H](C)C(N)=O`, the IC50 [1] was 10.8 nM and the Kb [2] was 1 nM.
